Measured values from different studies.
Each line is one published result; the experiments were not run side by side.
Target: Activin receptor type-1 (ACVR1, Homo sapiens, UniProt Q04771)
One construct used (Q04771 21-509): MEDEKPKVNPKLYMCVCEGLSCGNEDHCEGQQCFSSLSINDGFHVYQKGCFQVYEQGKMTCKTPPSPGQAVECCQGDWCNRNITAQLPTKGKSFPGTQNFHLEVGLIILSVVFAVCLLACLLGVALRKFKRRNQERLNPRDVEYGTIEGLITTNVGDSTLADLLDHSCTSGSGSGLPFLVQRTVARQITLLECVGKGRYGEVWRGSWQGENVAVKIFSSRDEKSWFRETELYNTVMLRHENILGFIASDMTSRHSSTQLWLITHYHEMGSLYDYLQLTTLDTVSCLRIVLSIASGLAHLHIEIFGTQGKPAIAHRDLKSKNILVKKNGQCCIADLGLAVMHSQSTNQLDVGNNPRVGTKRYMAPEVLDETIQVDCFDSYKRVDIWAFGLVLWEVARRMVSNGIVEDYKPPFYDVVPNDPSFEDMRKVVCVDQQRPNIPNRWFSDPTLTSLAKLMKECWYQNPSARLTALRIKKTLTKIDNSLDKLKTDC

SMILES	assay	conditions	remaining binding [%]
O=C(c1ccc(Nc2ncc(Cl)c(-c3cc4ccccc4s3)n2)cc1)N1CCC(N2CCCC2)CC1	binding, competition with immobilised ligand	1 µM	69
COc1cnc(Nc2cccc(S(N)(=O)=O)c2)nc1N1CCN(c2ccccc2)C(=O)C1	binding, competition with immobilised ligand	1 µM	100
Cc1nc(N2CC[C@@H](O)C2)ncc1-c1cc(C(F)(F)F)cc2[nH]ncc12	cell-free assay, competition with immobilised ligand	1 µM	80
C[C@H]1CCN(c2nccc(-c3cnn4ncccc34)n2)C1	binding	1 µM	100
FC(F)(F)Oc1cccc(-c2cnc3ccc(-c4ccncc4)nn23)c1	cell-free assay, competition with immobilised ligand	5 µM	8.9
O=C(O)[C@@H]1[C@@H](Cn2nnc3ccccc3c2=O)CC[C@H]1C(=O)c1ccc(OCCC2CCOCC2)cc1	cell-free assay, competition with immobilised ligand	1 µM	100
C=CC(=O)N1CCC(C(=O)NCC(=O)N2CCN(c3nc(-c4cnc(N)nc4C(F)F)nc(N4CCOCC4)n3)CC2)CC1	binding, competition with immobilised ligand	1 µM	100
COc1cnc(Nc2cccc(S(N)(=O)=O)c2)nc1N1CCN(c2ccccc2)CC1	binding, competition with immobilised ligand	1 µM	100
O=C(Nc1c[nH]nc1C(=O)NC1CCNCC1)c1cc(F)cc(F)c1	binding, competition with immobilised ligand	1 µM	100
CN(CCCC(F)(F)F)c1nccc(-c2cnn3ncccc23)n1	binding	1 µM	77
COc1ccc2c(c1)O[C@@H](c1ccc(OC)c(OC)c1)C[C@H]2NC(=O)C1(c2ccc3c(c2)OC(F)(F)O3)CC1	cell-free assay, competition with immobilised ligand	1 µM	100
CN(C)c1nccc(-c2cnn3ncccc23)n1	binding	1 µM	90
Cc1nccc(COC(=O)N2C[C@@H]3[C@@H](CNC(=O)c4ccc5[nH]nnc5c4)[C@@H]3C2)n1	cell-free assay, competition with immobilised ligand	1 µM	95
Nc1ncc2c(n1)-c1c([nH]c3ccc(C#CC4CC4)cc13)CCCC2	binding, competition with immobilised ligand	1 µM	100
O=C(c1ccc(Nc2ncc(Cl)c(-c3ccc(Cl)s3)n2)cc1)N1CCC(N2CCCC2)CC1	binding, competition with immobilised ligand	1 µM	41
CN(C)c1nccc(-c2cnc3ncccn23)n1	binding	1 µM	88
O=C1CCc2cc(Nc3cc(OC4CCOCC4)c([N+](=O)[O-])cc3Cl)ccc2N1	cell-free assay, competition with immobilised ligand	1 µM	100
CN(c1nccc(-c2cnn3ncccc23)n1)C1CC1	binding	1 µM	93
Cc1cnc(Nc2ccc(C(=O)N3CCC(N4CCCC4)CC3)cc2)nc1-c1cc2ccccc2s1	binding, competition with immobilised ligand	1 µM	72
c1cnn2ncc(-c3ccnc(N4CCC45COC5)n3)c2c1	binding	1 µM	64
O=C(NCCCC1CCCCC1)c1ccc(CNC(=O)c2cnn(-c3ccccc3)c2C(F)(F)F)cc1	cell-free assay, competition with immobilised ligand	0.1 µM	100
